Screens (PubChem)
14-3-3 Bad inh – disrupts binding of bovine 14-3-3 zeta to phospho-Bad peptide | TR-FRET 14-3-3zeta/Dy647-pBad peptide displacement, 1 h | inhibition, % at 21.7 µM | hit rate 0.71% among 220,000 | P63103 | AID 781;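 active means inhibition above about 70%, limit read from the data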
Bim-Mcl-1 – inhibitors of Bim-Mcl-1 interaction, human; Bead-based flow cytometry, Bim peptide-Mcl-1 binding; AID 1009; inhibition, % at 10 µM; hit rate 0.1% among 190,000; in the data active means inhibition above about 40%
Mcl1-Bid inh – Mcl-1/Bid interaction inhibition | Q07820 | AID 1021 | TR-FRET Mcl-1/Bid-Dy647 peptide binding, 1536-well | inhibition, % at 21.7 µM | hit rate 0.97% among 220,000;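 active means compounds that cut the binding signal by more than half at the single screening dose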;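 further: His-tagged Mcl-1 with europium anti-His antibody binding Bid BH3 peptide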
Biofilm kill mix – mixtures killing C. albicans biofilm | C. albicans biofilm persisters + clotrimazole, fluorescence viability; primary screen in compound mixtures of four per well | inhibition, % at 7.6 µM | hit rate 0.02% among 120,000 | AID 1242;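 active means inhibition above 30.3% in the primary screen of four-compound pools, then above 30% when the compound was retested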;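 further: compounds exposed to preformed 24 h biofilms for 48 h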
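Assay system: C. albicans biofilms / Medium: RPMI/MOPS medium, pH 7.0 / Schedule: biofilm formation 24 h, compound exposure 48 h, 37 °C / Measured by: Alamar Blue fluorescence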
Hck Nef HTS – human Hck-Nef kinase inhibition. AID 463187. inhibition, % at 20 µM. P08631. hit rate 0.68% among 220,000. Recombinant Hck-YEEI plus Nef, Z-Lyte FRET kinase assay;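 active means Hck-Nef kinase inhibition above about 50%, limit read from the data; inactive means inhibition below that limit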
Target sequence (P08631 whole entry, looked up): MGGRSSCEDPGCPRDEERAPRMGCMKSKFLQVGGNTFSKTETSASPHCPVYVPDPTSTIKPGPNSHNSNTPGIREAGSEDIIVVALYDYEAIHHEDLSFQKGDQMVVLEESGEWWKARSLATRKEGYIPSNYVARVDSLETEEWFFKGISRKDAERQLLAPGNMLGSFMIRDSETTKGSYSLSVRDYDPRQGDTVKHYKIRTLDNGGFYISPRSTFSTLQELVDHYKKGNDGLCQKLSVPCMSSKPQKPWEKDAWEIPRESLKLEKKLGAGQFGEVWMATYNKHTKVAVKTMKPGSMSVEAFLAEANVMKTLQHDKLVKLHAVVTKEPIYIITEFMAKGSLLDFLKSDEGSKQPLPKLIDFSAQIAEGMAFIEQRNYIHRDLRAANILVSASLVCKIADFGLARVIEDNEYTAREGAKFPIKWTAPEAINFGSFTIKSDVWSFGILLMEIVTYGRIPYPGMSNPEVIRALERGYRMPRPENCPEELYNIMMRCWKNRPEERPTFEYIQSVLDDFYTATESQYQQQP
Mcl1-Noxa inh – Mcl-1/Noxa interaction inhibition; Q07820; TR-FRET Mcl-1/Noxa peptide binding, 2 h; inhibition, % at 21.7 µM; hit rate 1.5% among 220,000; AID 1022;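 active means compounds that cut the protein-peptide binding signal by more than 50% relative to plate controls in a single-dose test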;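 further: His-tagged Mcl-1 with rhodamine Noxa BH3 peptide and terbium anti-His antibody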
Of the large screens only hits and unclear results are named; the others gave an inactive call; [ ] = dose if it differs, or a comment. This is a sample that favours compounds with a hit; in the whole collection about 3.2% have one here.

Cc1ccc(C)n1-c1cc([N+](=O)[O-])ccc1-n1ccnc1	none (no result: Bim-Mcl-1)
CC(=O)Nc1cccc(NC(=S)Nc2cccc(Cl)c2Cl)c1	none
Cc1csc(NC(=O)C2CCN(S(=O)(=O)c3cccs3)CC2)n1	Mcl1-Bid inh 84
CC(C)c1ccc(S(=O)(=O)Nc2ccc(SC(F)F)cc2)cc1	none
CCc1nc2oc3cc(OC)ccc3c(=O)c2c(=O)n1Cc1ccccc1	none (no result: Biofilm kill mix)
COc1cc(NC(=S)NC(=O)c2ccccc2F)ccc1NC(=O)c1ccco1	Mcl1-Bid inh 53
Cc1cccc(NC(c2ccc(C)s2)c2ccc3ccc(C)nc3c2O)n1 (stereo not drawn)	Mcl1-Noxa inh 67
CN(C)c1ccc(S(=O)(=O)c2ccc(Cl)cc2)cc1	none (no result: Biofilm kill mix)
COc1ccc(/C=N/NC(=O)c2nc(-c3ccccc3)cc(-c3ccccc3)n2)cc1O	Mcl1-Noxa inh 68.2
CC(C)C(C(=O)O)N1C(=O)/C(=C/c2cccn2C)SC1=S (stereo not drawn)	none
Cc1oc2c(C)c(O)ccc2c(=O)c1-c1ccc2ccccc2n1	none (no result: Biofilm kill mix)
Cc1ccc(C(=O)NC(=O)OCCn2c(C)cnc2[N+](=O)[O-])cc1	14-3-3 Bad inh 74.0
S=C(NNc1ccnc2cc(Cl)ccc12)Nc1ccccc1Cl	Mcl1-Noxa inh 61.6
COCCn1c(-c2ccc(F)cc2)nc2oc3cc(OC)ccc3c(=O)c2c1=O	none (no result: Bim-Mcl-1)
O=C(Cn1cnc2sc(-c3ccccc3)cc2c1=O)NCc1ccco1	Mcl1-Noxa inh 62 (no result: Biofilm kill mix)
COc1ccc(/C=C(/C#N)C(=O)Nc2cc(C)ccc2C)cc1C(=O)O	none (no result: Biofilm kill mix)
COc1ccc(/C=C2\C(=O)NC(=S)N2C(=O)c2ccc(F)cc2)cc1	14-3-3 Bad inh 89[fluorescence artefact?], Mcl1-Bid inh 81, Mcl1-Noxa inh 64
CCCCC(=O)c1ccc(O)cc1	none (no result: Biofilm kill mix)
CCCc1nc2ccccc2c(C(=O)O)c1CC	none (no result: Biofilm kill mix)
Cc1csc(N/N=C/c2ccc(O)c([N+](=O)[O-])c2)n1	Mcl1-Noxa inh 55.2 (no result: Biofilm kill mix)
CCC(C)Nc1nc(N)c([N+](=O)[O-])c(Nc2ccccc2OC)n1 (stereo not drawn)	none (no result: Bim-Mcl-1)
CN(CC(=O)Nc1ccccc1Cl)C(=O)CSc1ncc(C(F)(F)F)cc1Cl	none
C=CCCc1ccc(C#N)c(SCc2c(C(=O)OCC)c3cc(OC(C)=O)c(Br)cc3n2C)n1	none
OCCN1CCN(C(c2cccs2)c2ccc3cccnc3c2O)CC1 (stereo not drawn)	Mcl1-Bid inh 82, Mcl1-Noxa inh 95 (no result: Biofilm kill mix)
CCCCCC(=O)Nc1ccc(N2CCN(C(=O)c3ccccc3)CC2)cc1	14-3-3 Bad inh 81.6 (no result: Biofilm kill mix)
Cn1cnnc1SCC(=O)NCCc1ccc(Cl)cc1Cl	none
CCN(CC)c1ccc(S(=O)(=O)N2CCOCC2)cc1NC(=O)CN1CCc2ccccc2C1	none
CCS(=O)(=O)c1nn2c(N)c(/C=C3/C=CC(=O)C(OC)=C3)c(=O)nc2s1	Mcl1-Noxa inh 57.9
O=C(O)c1cc(O)c2c(c1)C(=O)c1cc(O)cc(O)c1C2=O	Mcl1-Noxa inh 61.7
CCOc1ccc(Br)cc1S(=O)(=O)Nc1ccc(NC(=O)c2ccccc2F)cc1	none
Cc1ccc(CNC(=O)c2ccc(-n3cccc3)cc2)cc1	Mcl1-Noxa inh 81.2
COc1ccc(CN2CCN(c3ccccn3)CC2)cc1OCc1ccccc1	14-3-3 Bad inh 70 (no result: Biofilm kill mix)
COc1cc(-c2ncc3ccccn23)cc(OC)c1OC	14-3-3 Bad inh 73 (no result: Biofilm kill mix)
CC(C)OC(=O)c1cccc(C(=O)Nc2cccc(NC(=O)c3cccc(C(=O)OC(C)C)n3)n2)n1	none
COc1ccc(CCNc2ccncn2)cc1	14-3-3 Bad inh 72.4 (no result: Biofilm kill mix)
Cc1sc(NC(=O)CCC(=O)O)c(C#N)c1C	none
COc1ccc(NC(=O)C2CC(=O)N/C(=N/N=C/c3ccco3)S2)cc1 (stereo not drawn)	none (no result: Bim-Mcl-1)
CCOC(=O)c1ccccc1NC(=O)CN(c1ccccc1)S(=O)(=O)N(C)C	none (no result: Biofilm kill mix)
COCCn1c(-c2ccc(C)cc2)nc2oc3cc(OC)ccc3c(=O)c2c1=O	Mcl1-Bid inh 53 (no result: Bim-Mcl-1)
Cc1nc(NC(=O)c2cccc(-c3cc4ccccc4oc3=O)c2)ccc1Br	Mcl1-Bid inh 57.8
COc1ccccc1CNc1nc(-c2cc(C)n(C)c2C)cs1	14-3-3 Bad inh 96.2, Mcl1-Bid inh 64.5, Hck Nef HTS 67.1, Mcl1-Noxa inh 89.6
CCN(CCNC(=O)C1CCN(S(=O)(=O)c2cccc3cccnc23)CC1)c1ccccc1	none (no result: Biofilm kill mix)
Oc1ccc(N=C/C=C/c2cccc(Br)c2)cc1-c1nc2ccccc2s1	Mcl1-Noxa inh 62.0
COc1ccc2c(c1)nc(SCC(C)O)n2C (stereo not drawn)	none
CCOC1=C/C(=C/c2c(N)n3nc(-c4ccccc4)sc3nc2=O)C=CC1=O	Mcl1-Noxa inh 89.3
CCOC(=O)C1(Cc2cccc(OC)c2)CCN(Cc2ccccc2)CC1	none
O=c1cc2oc3cc(O)c(O)cc3c(-c3ccccc3O)c-2cc1O	none (no result: Bim-Mcl-1)
CCOC(=O)C1(Cc2cccc(OC)c2)CCN(Cc2cccc(OC)c2OC)CC1	Bim-Mcl-1 78
CC(=O)NC1=C(NC2CCS(=O)(=O)C2)C(=O)c2ccccc2C1=O (stereo not drawn)	Mcl1-Noxa inh 94
Cc1ccc(OCC(O)CN2CCN(c3ccccn3)CC2)c(C)c1 (stereo not drawn)	Mcl1-Noxa inh 50.6
CC(C)(CO)CNC(=O)c1ccc(OC2CCN(C(=O)C3CC3)CC2)cc1	none
CC1Cc2ccccc2N1C(=O)CNCCCN(C)C (stereo not drawn)	14-3-3 Bad inh 76.5 (no result: Biofilm kill mix)
